# Key:
# [1] = test system: SK-MEL-2; assay: Growth inhibition of human SK-MEL-2 cells after 48 hrs; type: functional; conditions: SK-MEL-2, 48 h
# In short: (§1)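 NCI-60 human tumour cell line panel screen run at the US National Cancer Institute under its standard cytotoxicity protocol. It covers leukaemia, NSCLC, colon, CNS, melanoma, ovarian, renal, prostate and breast lines. An initial single-dose test was followed by five-dose testing with 48 h compound exposure.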
# [2] = test system: Mycolicibacterium phlei; assay: Antimicrobial activity against Mycobacterium phlei assessed as inhibition at 20 ug/6 mm disk after 1 to 2 days by agar diffusion assay; type: functional
# In short: (§2)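 Standard agar diffusion: 6-mm paper disks loaded with 20 µg of compound were placed on inoculated plates. Inhibition-zone diameter (mm) was read after 1 and 2 days of growth.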
# [3] = Growth inhibition of human RXF393 cells after 48 hrs; type: functional; conditions: RXF 393, 48 h; in short: as §1
# [4] = Growth inhibition of human BT549 cells after 48 hrs; type: functional; conditions: BT-549, 48 h; in short: as §1
# [5] = Lipophilicity, log K of the compound by HPLC analysis
# [6] = Growth inhibition of human UACC62 cells after 48 hrs; type: functional; conditions: UACC-62, 48 h
# In short: (§3)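 Run by the NCI 58-cell-line screen under its standard cytotoxicity protocol. Compounds were first tested at a single dose, then at five doses. Cells were exposed to compound for 48 h.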
# [7] = test system: SK-MEL-5; assay: Growth inhibition of human SK-MEL-5 cells after 48 hrs; type: functional; conditions: SK-MEL-5, 48 h; in short: as §3
# [8] = test system: IGROV-1; assay: Growth inhibition of human IGROV1 cells after 48 hrs; type: functional; conditions: IGROV-1, 48 h; in short: as §1
# [9] = Growth inhibition of human COLO205 cells after 48 hrs; type: functional; conditions: COLO 205, 48 h; in short: as §1
# [10] = Growth inhibition of human LOXIMVI cells after 48 hrs; type: functional; conditions: LOX IMVI; in short: as §1
# [11] = test system: SNB-19; assay: Growth inhibition of human SNB19 cells after 48 hrs; type: functional; conditions: SNB-19, 48 h; in short: as §3
# [12] = test system: Klebsiella pneumoniae; assay: Antimicrobial activity against Klebsiella pneumoniae assessed as inhibition at 20 ug/6 mm disk after 1 to 2 days by agar diffusion assay; type: functional; in short: as §2
# [13] = test system: NCI-H522; assay: Growth inhibition of human NCI-H522 cells after 48 hrs; type: functional; conditions: NCI-H522, 48 h; in short: as §1
# [14] = test system: NCI-H460; assay: Growth inhibition of human NCI-H460 cells after 48 hrs; type: functional; conditions: NCI-H460, 48 h; in short: as §1
# [15] = Octanol-water partition coefficient, log P of the compound by HPLC analysis; type: physicochemical
# In short: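 Lipophilicity was measured by reversed-phase HPLC on a Nucleosil C18 column with isocratic water/methanol (3:1) at 0.5 ml/min and UV detection at 230 and 245 nm. Dead time was set with thiourea (t0 0.728 min). Retention factor was k = (tR − t0)/t0, and log P came from a calibration against at least six reference compounds.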
# [16] = test system: HL-60(TB); assay: Growth inhibition of human HL-60(TB) cells after 48 hrs; type: functional; conditions: HL-60, 48 h; in short: as §1
# [17] = Growth inhibition of human UO31 cells after 48 hrs; type: functional; conditions: UO-31, 48 h; in short: as §3
# [18] = Cytotoxicity against human fibroblasts assessed as cell viability after 24 hrs incubation by MTT assay; type: cell-based; conditions: Fibroblast
# In short: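 Cell lines came from DSMZ; primary human fibroblasts served as non-cancer controls. Cells were grown in medium with 10% FCS, seeded at 50,000 cells/ml, and grown 2 days at 37 °C, 10% CO2. Serial dilutions were then added for 24 h. MTT (final 0.5 mg/ml) was added for 2 h. Formazan was pelleted, PBS-washed, dissolved in isopropanol/0.4% HCl and read at 590 nm. Two parallel experiments were run. IC50 was taken as the concentration giving 50% of untreated-control absorbance.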
# [19] = test system: MDA-MB-231; assay: Growth inhibition of human MDA-MB-231 cells after 48 hrs; type: functional; conditions: MDA-MB-231, 48 h; in short: as §1
# [20] = test system: T47D; assay: Growth inhibition of human T47D cells after 48 hrs; type: functional; in short: as §3
# [21] = test system: K562; assay: Growth inhibition of human K562 cells after 48 hrs; type: functional; conditions: K562, 48 h; in short: as §1
# [22] = test system: SK-OV-3; assay: Growth inhibition of human SKOV3 cells after 48 hrs; type: functional; conditions: SK-OV-3, 48 h; in short: as §3
# [23] = test system: NCI-H23; assay: Growth inhibition of human NCI-H23 cells after 48 hrs; type: functional; conditions: NCI-H23, 48 h; in short: as §1
# [24] = test system: Malme-3M; assay: Growth inhibition of human MALME-3M cells after 48 hrs; type: functional; in short: as §1
# [25] = Growth inhibition of human OVCAR3 cells after 48 hrs; type: functional; conditions: OVCAR-3, 48 h; in short: as §1
# [26] = test system: HT-29; assay: Growth inhibition of human HT-29 cells after 48 hrs; type: functional; conditions: HT-29, 48 h; in short: as §1
# [27] = test system: SNB-75; assay: Growth inhibition of human SNB75 cells after 48 hrs; type: functional; conditions: SNB-75, 48 h; in short: as §3
# [28] = test system: 786-0; assay: Growth inhibition of human 786-0 cells after 48 hrs; type: functional; conditions: 786-0, 48 h; in short: as §1
# [29] = test system: SK-MEL-28; assay: Growth inhibition of human SK-MEL-28 cells after 48 hrs; type: functional; conditions: SK-MEL-28, 48 h; in short: as §1
# [30] = test system: M14; assay: Growth inhibition of human M14 cells after 48 hrs; type: functional; conditions: M14, 48 h; in short: as §1
# [31] = Growth inhibition of human SF539 cells after 48 hrs; type: functional; conditions: SF-539, 48 h; in short: as §1
# [32] = read-out: pLC50 (the source's name) (converted)
smiles,measurement,setting,value
CC1=C(SCCC(=O)OCC(=O)NCCC[Te]c2ccccc2)C(=O)c2ccccc2C1=O,GI50,[1],2.09 µM
same,CC50,[1]; [32],12.9 µM
same,TGI,[1]; read-out: pTGI (converted),4.79 µM
same,diameter of the inhibition zone (DIZ),[2],16 mm
same,GI50,[3],1.74 µM
same,LC50,[3],12.9 µM
same,TGI,[3]; read-out: pTGI (converted),4.37 µM
same,GI50,[4],1.66 µM
same,LC50 (concentration killing 50% of cells),[4],9.77 µM
same,TGI,[4]; read-out: pTGI (converted),4.07 µM
same,log K,[5],-0.56
same,GI50,[6],1.86 µM
same,CC50,[6]; [32],13.5 µM
same,TGI,[6]; read-out: pTGI (converted),4.57 µM
same,GI50,[7],1.29 µM
same,CC50,[7]; [32],5.25 µM
same,TGI,[7]; read-out: pTGI (converted),2.63 µM
same,GI50,[8],2.14 µM
same,CC50,[8]; [32],35.5 µM
same,TGI,[8]; read-out: pTGI (converted),6.46 µM
same,GI50,[9],1.91 µM
same,CC50,[9]; [32],8.91 µM
same,TGI,[9]; read-out: pTGI (converted),4.17 µM
same,GI50,[10],2.14 µM
same,LC50,[10],75.9 µM
same,TGI,[10]; read-out: pTGI (converted),5.37 µM
same,GI50,[11],2.63 µM
same,CC50,[11]; [32],42.7 µM
same,TGI,[11]; read-out: pTGI (converted),10.2 µM
same,diameter of the inhibition zone (DIZ),[12],13 mm
same,GI50,[13],2.51 µM
same,CC50,[13]; [32],47.9 µM
same,TGI,[13]; read-out: pTGI (converted),10.2 µM
same,GI50,[14],1.32 µM
same,CC50,[14]; [32],51.3 µM
same,TGI,[14]; read-out: pTGI (converted),4.17 µM
same,logP,[15],3.8
same,GI50,[16],2.57 µM
same,CC50,[16]; [32],> 100 µM
same,TGI,[16]; read-out: pTGI (converted),7.24 µM
same,GI50,[17],1.86 µM
same,LC50,[17],36.3 µM
same,TGI,[17]; read-out: pTGI (converted),9.55 µM
same,IC50,[18],13 µM
same,GI50,[19],1.86 µM
same,LC50,[19],9.55 µM
same,TGI,[19]; read-out: pTGI (converted),4.27 µM
same,GI50,[20],2 µM
same,LC50,[20],> 100 µM
same,TGI,[20]; read-out: pTGI (converted),5.75 µM
same,GI50,[21],3.55 µM
same,CC50,[21]; [32],> 100 µM
same,TGI,[21]; read-out: pTGI (converted),34.7 µM
same,GI50,[22],1.74 µM
same,CC50,[22]; [32],12.3 µM
same,TGI,[22]; read-out: pTGI (converted),4.37 µM
same,GI50,[23],2.29 µM
same,CC50,[23]; [32],44.7 µM
same,TGI,[23]; read-out: pTGI (converted),7.41 µM
same,GI50,[24],2.19 µM
same,CC50,[24]; [32],25.7 µM
same,TGI,[24]; read-out: pTGI (converted),6.03 µM
same,GI50,[25],2.63 µM
same,CC50,[25]; [32],15.5 µM
same,TGI,[25]; read-out: pTGI (converted),5.5 µM
same,GI50,[26],3.31 µM
same,CC50,[26]; [32],> 100 µM
same,TGI,[26]; read-out: pTGI (converted),11 µM
same,GI50,[27],1.48 µM
same,CC50,[27]; [32],24.5 µM
same,TGI,[27]; read-out: pTGI (converted),5.89 µM
same,GI50,[28],2.69 µM
same,LC50,[28],29.5 µM
same,TGI,[28]; read-out: pTGI (converted),8.32 µM
same,GI50,[29],2.29 µM
same,CC50,[29]; [32],17.8 µM
same,TGI,[29]; read-out: pTGI (converted),5.5 µM
same,GI50,[30],2.04 µM
same,CC50,[30]; [32],17 µM
same,TGI,[30]; read-out: pTGI (converted),5.13 µM
same,GI50,[31],2.09 µM
same,CC50,[31]; [32],27.5 µM
same,TGI,[31]; read-out: pTGI (converted),6.61 µM
